Measurements taken from ChEMBL document CHEMBL4689842, “EUbOPEN Chemogenomics Library wave 1” (2021).

Legend:
Assay type in all cases: toxicity, cell-based
U2OS [1] = assay: Multiplex assay against U2OS; conditions: human
How it was run: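 Per cents of healthy-nucleus cells form the tubulin, mitochondrial-mass and membrane-permeability phenotype values. Live cells were stained at seeding with Hoechst33342, BioTracker Green Microtubule Cytoskeleton Dye, MitoTracker Red and Annexin V Alexa Fluor 680. After compound addition they were imaged on a CQ1 microscope at 37°C and 5% CO2, and CellPathfinder machine-learning gating split them into Hoechst high-intensity objects or normal cells, normal cells into healthy, pyknosed or fragmented nuclei, and pyknosed cells into mitotic or apoptotic.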

Fibroblast = assay: Incucyte cell viability with human fibroblast; conditions: 10 µM, compound concentration 10 uM; also: filed as whole numbers so only -1 and 0 and 1 occur
U2OS [2] = assay: Incucyte cell viability with U2OS; conditions: human, 10 µM, compound concentration 10 uM; also: filed as whole numbers so only -1 and 0 and 1 occur
HEK-293T = assay: Incucyte cell viability with HEK293T; conditions: human, 10 µM, compound concentration 10 uM; also: filed as whole numbers so only -1 and 0 and 1 occur
[3] = 12 h, 1 µM, compound concentration 1 uM, replicate 1
[4] = 12 h, 1 µM, compound concentration 1 uM, replicate 2
[5] = 12 h, 10 µM, compound concentration 10 uM, replicate 1
[6] = 12 h, 10 µM, compound concentration 10 uM, replicate 2
[7] = 24 h, 1 µM, compound concentration 1 uM, replicate 1
[8] = 24 h, 1 µM, compound concentration 1 uM, replicate 2
[9] = 24 h, 10 µM, compound concentration 10 uM, replicate 1
[10] = 24 h, 10 µM, compound concentration 10 uM, replicate 2
[11] = 0 h, replicate number 1, timepoint 0 hours
[12] = 6 h, replicate number 2, timepoint 6 hours
[13] = 12 h, replicate number 1, timepoint 12 hours
[14] = 18 h, replicate number 1, timepoint 18 hours
[15] = 24 h, replicate number 1, timepoint 24 hours
[16] = 6 h, replicate number 1, timepoint 6 hours

CNC(=O)c1cc(Oc2ccc(NC(=O)Nc3cc(C(C)(C)C)nn3-c3ccc4ncccc4c3)c(F)c2)ccn1 [REBASTINIB]
Population Apoptotic (%) (U2OS [1]; [3]): 46%
Population Fragmented Nuclei (%) (U2OS [1]; [3]): 3%
Population Healthy Nuclei (%) (U2OS [1]; [3]): 88%
Population Hoechst High Intensity Objects (%) (U2OS [1]; [3]): 3%
Population Membrane Permeable-Phenotype (%) (U2OS [1]; [3]): 16%
Population Mitochondria Different-Phenotype (%) (U2OS [1]; [3]): 15%
Population Mitotic Cells (%) (U2OS [1]; [3]): 53%
Population Normal (%) (U2OS [1]; [3]): 96%
Population Pyknosed Nuclei (%) (U2OS [1]; [3]): 7%
Population Tubulin-Different-Phenotype (%) (U2OS [1]; [3]): 13%
Total Cell Count (U2OS [1]; [3]): 164
Population Apoptotic (%) (U2OS [1]; [4]): 0%
Population Fragmented Nuclei (%) (U2OS [1]; [4]): 10%
Population Healthy Nuclei (%) (U2OS [1]; [4]): 87%
Population Hoechst High Intensity Objects (%) (U2OS [1]; [4]): 7%
Population Membrane Permeable-Phenotype (%) (U2OS [1]; [4]): 17%
Population Mitochondria Different-Phenotype (%) (U2OS [1]; [4]): 31%
Population Mitotic Cells (%) (U2OS [1]; [4]): 100%
Population Normal (%) (U2OS [1]; [4]): 92%
Population Pyknosed Nuclei (%) (U2OS [1]; [4]): 1%
Population Tubulin-Different-Phenotype (%) (U2OS [1]; [4]): 35%
Total Cell Count (U2OS [1]; [4]): 113
Population Apoptotic (%) (U2OS [1]; [5]): 50%
Population Fragmented Nuclei (%) (U2OS [1]; [5]): 16%
Population Healthy Nuclei (%) (U2OS [1]; [5]): 63%
Population Hoechst High Intensity Objects (%) (U2OS [1]; [5]): 6%
Population Membrane Permeable-Phenotype (%) (U2OS [1]; [5]): 30%
Population Mitochondria Different-Phenotype (%) (U2OS [1]; [5]): 54%
Population Mitotic Cells (%) (U2OS [1]; [5]): 50%
Population Normal (%) (U2OS [1]; [5]): 93%
Population Pyknosed Nuclei (%) (U2OS [1]; [5]): 20%
Population Tubulin-Different-Phenotype (%) (U2OS [1]; [5]): 96%
Total Cell Count (U2OS [1]; [5]): 196
Population Apoptotic (%) (U2OS [1]; [6]): 46%
Population Fragmented Nuclei (%) (U2OS [1]; [6]): 8%
Population Healthy Nuclei (%) (U2OS [1]; [6]): 72%
Population Hoechst High Intensity Objects (%) (U2OS [1]; [6]): 11%
Population Membrane Permeable-Phenotype (%) (U2OS [1]; [6]): 18%
Population Mitochondria Different-Phenotype (%) (U2OS [1]; [6]): 52%
Population Mitotic Cells (%) (U2OS [1]; [6]): 53%
Population Normal (%) (U2OS [1]; [6]): 88%
Population Pyknosed Nuclei (%) (U2OS [1]; [6]): 18%
Population Tubulin-Different-Phenotype (%) (U2OS [1]; [6]): 98%
Total Cell Count (U2OS [1]; [6]): 111
Population Apoptotic (%) (U2OS [1]; [7]): 25%
Population Fragmented Nuclei (%) (U2OS [1]; [7]): 6%
Population Healthy Nuclei (%) (U2OS [1]; [7]): 84%
Population Hoechst High Intensity Objects (%) (U2OS [1]; [7]): 2%
Population Membrane Permeable-Phenotype (%) (U2OS [1]; [7]): 12%
Population Mitochondria Different-Phenotype (%) (U2OS [1]; [7]): 28%
Population Mitotic Cells (%) (U2OS [1]; [7]): 75%
Population Normal (%) (U2OS [1]; [7]): 97%
Population Pyknosed Nuclei (%) (U2OS [1]; [7]): 9%
Population Tubulin-Different-Phenotype (%) (U2OS [1]; [7]): 13%
Total Cell Count (U2OS [1]; [7]): 218
Population Apoptotic (%) (U2OS [1]; [8]): 44%
Population Fragmented Nuclei (%) (U2OS [1]; [8]): 13%
Population Healthy Nuclei (%) (U2OS [1]; [8]): 79%
Population Hoechst High Intensity Objects (%) (U2OS [1]; [8]): 13%
Population Membrane Permeable-Phenotype (%) (U2OS [1]; [8]): 14%
Population Mitochondria Different-Phenotype (%) (U2OS [1]; [8]): 26%
Population Mitotic Cells (%) (U2OS [1]; [8]): 55%
Population Normal (%) (U2OS [1]; [8]): 86%
Population Pyknosed Nuclei (%) (U2OS [1]; [8]): 7%
Population Tubulin-Different-Phenotype (%) (U2OS [1]; [8]): 35%
Total Cell Count (U2OS [1]; [8]): 126
Population Apoptotic (%) (U2OS [1]; [9]): 75%
Population Fragmented Nuclei (%) (U2OS [1]; [9]): 17%
Population Healthy Nuclei (%) (U2OS [1]; [9]): 50%
Population Hoechst High Intensity Objects (%) (U2OS [1]; [9]): 18%
Population Membrane Permeable-Phenotype (%) (U2OS [1]; [9]): 33%
Population Mitochondria Different-Phenotype (%) (U2OS [1]; [9]): 91%
Population Mitotic Cells (%) (U2OS [1]; [9]): 24%
Population Normal (%) (U2OS [1]; [9]): 81%
Population Pyknosed Nuclei (%) (U2OS [1]; [9]): 31%
Population Tubulin-Different-Phenotype (%) (U2OS [1]; [9]): 94%
Total Cell Count (U2OS [1]; [9]): 227
Population Apoptotic (%) (U2OS [1]; [10]): 64%
Population Fragmented Nuclei (%) (U2OS [1]; [10]): 15%
Population Healthy Nuclei (%) (U2OS [1]; [10]): 59%
Population Hoechst High Intensity Objects (%) (U2OS [1]; [10]): 17%
Population Membrane Permeable-Phenotype (%) (U2OS [1]; [10]): 30%
Population Mitochondria Different-Phenotype (%) (U2OS [1]; [10]): 87%
Population Mitotic Cells (%) (U2OS [1]; [10]): 35%
Population Normal (%) (U2OS [1]; [10]): 82%
Population Pyknosed Nuclei (%) (U2OS [1]; [10]): 25%
Population Tubulin-Different-Phenotype (%) (U2OS [1]; [10]): 97%
Total Cell Count (U2OS [1]; [10]): 141
Growth Rate (Fibroblast; [11]): 0
Growth Rate (Fibroblast; [12]): 1
Growth Rate (Fibroblast; [13]): 0
Growth Rate (Fibroblast; [14]): 0
Growth Rate (Fibroblast; [15]): 0
Growth Rate (U2OS [2]; [11]): 1
Growth Rate (U2OS [2]; [16]): 0
Growth Rate (U2OS [2]; [12]): 1
Growth Rate (U2OS [2]; [13]): 0
Growth Rate (U2OS [2]; [14]): 0
Growth Rate (U2OS [2]; [15]): 0
Growth Rate (HEK-293T; 0 h, replicate number 2, timepoint 0 hours): 0
Growth Rate (HEK-293T; [16]): 0
Growth Rate (HEK-293T; [13]): 0
Growth Rate (HEK-293T; [14]): 0
Growth Rate (HEK-293T; [15]): 0
